Source: PubChem
Hits are enriched below; roughly 2% of the tested compounds scored in any of these assays.
eIF4E 4G PPI – eIF4E/eIF4G interaction inhibition in translation initiation | P63073+Q04637 | TR-FRET eIF4E-eIF4GI(517-606) binding, 2 h | inhibition, % at 21.7 µM | 220,000 tested, 0.37% active;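 also: 0% = full FRET control wells and 100% = background wells lacking eIF4GI fragment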
Hck Nef HTS – inhibitors of human Hck kinase activated by Nef; 220,000 tested, 0.68% active; AID 463187; inhibition, % at 20 µM; Recombinant Hck-YEEI plus Nef, Z-Lyte FRET kinase assay;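 active = Hck-Nef kinase inhibition above about 50%, limit read from the data; inactive = inhibition below that limit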;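 also: 0% = DMSO with Hck plus Nef and 100% = Hck alone without Nef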
p47phox inh – blocks human p47phox regulatory protein of NADPH oxidases | p47phox/p22phox peptide binding, fluorescence polarization, 2 h | P14598 | 220,000 tested, 0.53% active | inhibition, % at 24.7 µM;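 also: 0% = p47phox with labelled peptide and 100% = labelled peptide alone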
Target sequence (P14598 whole entry, looked up): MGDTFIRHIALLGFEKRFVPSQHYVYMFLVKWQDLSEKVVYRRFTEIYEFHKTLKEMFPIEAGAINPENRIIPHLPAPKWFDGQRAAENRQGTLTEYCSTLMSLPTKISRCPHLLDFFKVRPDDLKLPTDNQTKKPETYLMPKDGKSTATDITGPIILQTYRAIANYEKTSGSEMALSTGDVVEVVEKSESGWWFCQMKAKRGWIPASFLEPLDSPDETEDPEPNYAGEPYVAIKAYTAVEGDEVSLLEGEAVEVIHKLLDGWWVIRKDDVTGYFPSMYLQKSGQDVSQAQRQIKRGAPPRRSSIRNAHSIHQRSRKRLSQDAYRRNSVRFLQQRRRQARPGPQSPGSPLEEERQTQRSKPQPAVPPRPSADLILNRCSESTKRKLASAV
Diaph act CS – activates diaphorase or chemically reduces, flagging diaphorase assay artifacts | Diaphorase/resazurin coupled assay, resorufin fluorescence, 16 min; active compounds read high; 1 = vehicle wells, 0 = NADH-free wells | activation factor at 20 µM | 190,000 tested, 0.005% active;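 active = diaphorase activity raised at least twofold by the compound at 20 µM; inactive = activation factor below 2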
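System – purified diaphorase enzyme from Clostridium kluyveri · Input – enzyme 0.07 U/mL final · Also added – final NADH 0.114 mM, resazurin 0.1 mM · Measured by – fluorescence of resorufin, 544 nm excitation, 590 nm emission · Timing – 16 min enzyme reaction, ambient temperature · Measure – resorufin increase flagging diaphorase activators or reducers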
14-3-3 Bad PPI – disrupts binding of bovine 14-3-3 zeta to phospho-Bad peptide. TR-FRET 14-3-3zeta/Dy647-pBad peptide displacement, 1 h. 220,000 tested, 0.71% active. inhibition, % at 21.7 µM. P63103;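 active = inhibition above about 70%, limit read from the data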;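 also: 0% = full 14-3-3 plus peptide FRET controls and 100% = background without 14-3-3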
Target sequence (P63103 whole entry, looked up): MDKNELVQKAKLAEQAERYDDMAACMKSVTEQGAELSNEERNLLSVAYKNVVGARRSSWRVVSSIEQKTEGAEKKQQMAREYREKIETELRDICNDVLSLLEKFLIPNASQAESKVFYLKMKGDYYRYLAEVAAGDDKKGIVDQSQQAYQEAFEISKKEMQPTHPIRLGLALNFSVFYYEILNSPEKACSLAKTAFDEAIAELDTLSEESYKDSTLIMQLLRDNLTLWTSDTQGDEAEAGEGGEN
* hit, by the source's call; . = no result given; + = active, no number; [ ] = another dose, or the depositor's remark.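 The calls were made as follows, unless noted: active = inhibition above about 30% (limit read from the data); inactive = the rest.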

SMILES | eIF4E 4G PPI | Hck Nef HTS | p47phox inh | Diaph act CS | 14-3-3 Bad PPI
Cc1cc(C)nc(NC(=NCCc2c[nH]c3ccccc23)NC(=O)C(C)(C)C)n1 | -0.1 | 14.6 | -1.8 | . | -16.2
O=C(O)c1ccc(Nc2ncnc3scc(-c4ccccc4)c23)cc1 | 3.4 | 19.3 | -8.1 | 0.8 | -2.0
O=C(O)c1ccc(N2C(=O)CC(SC(=NCc3ccc4c(c3)OCO4)Nc3ccccc3)C2=O)cc1 (configuration not stated) | 92.3* | 10.7 | -11.1 | . | 1.1
CCCCCCCCOC(=O)c1c(CSC(=N)N)n(C)c2cc(Br)c(OC(C)=O)cc12 | -1.9 | -36.9 | 87.5* | . | 85.2*
CCCn1cnc2c(=S)nc(N)[nH]c21 | -0.5 | -15.0 | -16.5 | . | -1.7
Cn1ncc([N+](=O)[O-])c1C(=O)Nc1ccc(-c2nc3ccccc3[nH]2)cc1 | 2.0 | 2.8 | -13.0 | 0.9 | 8.5
COC(=O)C1CCN(C2=C(NS(=O)(=O)c3ccc(Cl)cc3)C(=O)c3ccccc3C2=O)CC1 | 1.1 | 6.6 | 5.7 | . | -5.6
CCCc1nc(-c2cc3ccccc3[nH]c2=O)no1 | -0.9 | 11.0 | -1.0 | . | 96.0*
CC1CCC(C(C)C)C(OCC(O)CN2CCN(Cc3ccccc3)CC2)C1 (configuration not stated) | -4.0 | 1.2 | -15.4 | 0.9 | 73.8*
C=CCOc1nc2c(c(=O)n(Cc3ccc(Cl)c(Cl)c3)c(=O)n2C)n1C | . | 11.5 | . | . | .
C#CCn1cc(/C=N/NC(=O)COc2cccc3cccnc23)c2ccccc21 | 10.6 | 31.4 | 28.9 | 0.9 | 92.1*[fluorescence artefact?]
OCCN1CCN(C(c2cccs2)c2ccc3cccnc3c2O)CC1 (configuration not stated) | 45.7*[fluorescence artefact?] | 1.8 | -14.3 | 0.7 | 66.8
O=C(NCCN1CCOCC1)c1ccc(N2CCCC2)c([N+](=O)[O-])c1 | -1.1 | 0.7 | -11.2 | 1.1 | -4.2
O=C(c1cnn(C(=O)c2cccc(S(=O)(=O)N3CCOCC3)c2)c1)c1cc(Cl)cc(Cl)c1O | 0.7 | 4.2 | -23.4 | . | -5.4
O=C(CN1C(=O)S/C(=C\c2ccc(Cl)cc2)C1=O)NNC(=O)c1ccccc1O | 32.6* | 5.5 | 48.8* | 1.1 | 76.7*[fluorescence artefact?]
COC(=O)CCC(=O)OC1(C)C(=O)C2=CN(C(CO)CO)C(c3ccc(OC)cc3)=CC2=C(Br)C1=O (configuration not stated) | -2.6 | 7.9 | 27.4 | . | -8.2
O=C(NNS(=O)(=O)c1ccccc1[N+](=O)[O-])c1ccc(O)cc1 | 22.3 | -1.5 | 41.8* | 1 | 7.2
Fc1ccc(Nc2nnc(C(F)(F)F)s2)cc1 | 1.7 | 11.8 | 14.2 | . | -6.3
Nc1cc(-c2ccc(OC(F)(F)F)cc2)nn1-c1ccc(Cl)c(Cl)c1 | 1.2 | 2.8 | -10.3 | . | -4.9
CO/N=C/C(C#N)c1ncc(C(F)(F)F)cc1Cl (configuration not stated) | 83.3* | 0.6 | -16.4 | 0.9 | 3.0
CC(C)NC(=O)CSc1nc(N)c(-c2ccccc2)c(=O)[nH]1 | 2.5 | 23.6 | -3.0 | 1.1 | -16.6
O=C(NC1CC1)C1=C[C@@H](c2ccc(Br)cc2)C[C@@H](OCCCCO)O1 | 5.3 | 12.3 | . | 1 | -0.4
CCN(CC)CCN1C(=O)C(=O)/C(=C(/O)c2ccc(C)cc2)C1c1cccnc1 (configuration not stated) | 97.3* | 20.3 | -3.1 | . | 4.7
Cc1cccn2c(=O)c3cc(C#N)c(=NC(=O)c4ccncc4)n(CCCOC(C)C)c3nc12 | 3.5 | 31.7 | -11.6 | 0.7 | -6.8
CCOCCCNC(=S)NCCNc1nc2ccc(C)cc2cc1C#N | 2.2 | 9.0 | -8.9 | 0.8 | 1.9
SMILES | eIF4E 4G PPI | Hck Nef HTS | p47phox inh | Diaph act CS | 14-3-3 Bad PPI
O=c1cc(-c2ccccc2)c2ccc(O)c(CN3CCCCC3)c2o1 | -7.4 | 3.0 | -15.6 | 0.9 | -8.8
O=C(NCc1ccco1)/C(=C/c1cccnc1)NC(=O)c1cccc(Br)c1 | -4.0 | -1.1 | 0.9 | 0.9 | 77.1*[fluorescence artefact?]
CC(C)(C)C1=CC(=O)C(=O)C(C(C)(C)C)=C1 | 13.6 | 55.7* | 7.5 | 0.3 | 24.9
O=C(/C=C/c1cccs1)Nc1scc(-c2ccccc2)c1C(=O)O | 92.4* | 29.7 | -93.2 | 0.8 | 92.1*
CCOC(=O)Cc1nn(Cc2nc(-c3ccc(C)cc3)cs2)c(=O)c2ccccc12 | -3.0 | 3.3 | 0.9 | . | -2.7
O=C(NC(c1ccc(Cl)cc1)c1cc(Cl)c2cccnc2c1O)c1cccnc1 (configuration not stated) | 4.3 | -0.6 | 31.7* | 0.9 | 6.3
COCC(=O)N(C)c1nnc(-c2ccccn2)s1 | 3.7 | 1.2 | -5.0 | 1.1 | -3.0
Cc1cc(=O)oc2c(CN3CC(C)OC(C)C3)c(O)c(Cl)cc12 (configuration not stated) | 0.4 | + | -27.9 | 0.9 | 6.0
CCn1c(SCC(=O)Nc2cc(C)on2)nc2sc3c(c2c1=O)CCCC3 | -1.9 | 53.0* | -27.3 | 1 | 8.1
Cn1nc(C(F)(F)F)c(-c2cccc(C(F)(F)F)c2)c1NC(=O)Nc1ccc(F)cc1 | -1.4 | -2.7 | -9.1 | . | -6.6
CC(=O)Nc1cccc(OCCCNC(=O)c2cccc3ccccc23)c1 | 3.8 | -1.4 | 13.2 | . | 2.5
COc1cccc([C@@H]2Oc3ccc(OC)cc3C(=O)[C@H]2OC(=O)N[C@H](C)C2CCCCC2)c1 | 1.3 | 1.6 | -0.7 | 0.9 | -1.7
CC(C)CNc1cc(N2CCCC2)ccc1[N+](=O)[O-] | 2.9 | -1.2 | 59.2* | 0.8 | -5.5
COc1ccc(S(=O)(=O)N=C2C=C(C)C(=O)C(C)=C2)cc1 | 4.3 | 1.5 | -9.3 | 0.7 | 71.6*
COc1ccc(CNc2ccccc2SC)cc1OC | -6.9 | -0.8 | 9.6 | 0.8 | 73.9*
CCN1/C(=C/c2ccc3ccccc3[n+]2CC)C=Cc2ccccc21 | 45.6*[fluorescence artefact?] | 4.3 | -181.8 | 0.9 | 41.5
N=c1c(C(=O)NC2CCCC2)cc2c(=O)n3ccccc3nc2n1C1CCCC1 | . | 122.1* | -2.1 | 0.9 | .
CSc1ccc(CCNC(=O)c2cc(C)nn2-c2ccccc2)cc1 | 5.7 | 21.0 | -9.8 | . | 0.0
CCOC(=O)C1CCCCN1Cc1cccc(F)c1 (configuration not stated) | 4.4 | 0.3 | -0.5 | 1 | 71.1*
COc1ccc2ccccc2c1CN1CCCC(CO)C1 (configuration not stated) | -1.4 | 0.7 | 0.2 | 1 | 30.7
COc1cc2c(ccc3cc(OC)c(OC)c(O)c32)cc1O | 24.1 | 67.4* | -33.3 | . | 77.7*
O=C1C=C(O)c2cccc(O)c2C1=O | -13.8 | 25.4 | -2.6 | . | 0.0
Cc1ccc(C(=O)Nc2cccc(-c3cnc4ccccc4n3)c2)cc1 | -3.0 | 1.9 | -8.3 | 1 | -0.2
CCN1CCN(CCNC(=O)c2ccc(/C=C3/Sc4ccccc4N(Cc4ccccc4C)C3=O)cc2)CC1 | 28.3 | -5.7 | 104.3* | 1.4 | 70.3*
COc1cccc(CN2CCN(C(=O)CC(C)C)CC2)c1 | 1.7 | -0.8 | -7.2 | 0.7 | 34.0
